Results on 13 compounds are retold here after ChEMBL document CHEMBL1143155, “Synthesis and SAR of selective muscarinic acetylcholine receptor subtype 1 (M1 mAChR) antagonists” (Bioorg Med Chem Lett, 2008).

One may read the IC50 as the point on the concentration scale where inhibition reaches its midpoint. As a reminder, the Ki is a measure of affinity in units of concentration, obtained from inhibition or displacement.

Assay [1] concerns the target T1, Muscarinic acetylcholine receptor M5 (Rattus norvegicus, UniProt P08911).
T1 sequence (P08911 whole entry): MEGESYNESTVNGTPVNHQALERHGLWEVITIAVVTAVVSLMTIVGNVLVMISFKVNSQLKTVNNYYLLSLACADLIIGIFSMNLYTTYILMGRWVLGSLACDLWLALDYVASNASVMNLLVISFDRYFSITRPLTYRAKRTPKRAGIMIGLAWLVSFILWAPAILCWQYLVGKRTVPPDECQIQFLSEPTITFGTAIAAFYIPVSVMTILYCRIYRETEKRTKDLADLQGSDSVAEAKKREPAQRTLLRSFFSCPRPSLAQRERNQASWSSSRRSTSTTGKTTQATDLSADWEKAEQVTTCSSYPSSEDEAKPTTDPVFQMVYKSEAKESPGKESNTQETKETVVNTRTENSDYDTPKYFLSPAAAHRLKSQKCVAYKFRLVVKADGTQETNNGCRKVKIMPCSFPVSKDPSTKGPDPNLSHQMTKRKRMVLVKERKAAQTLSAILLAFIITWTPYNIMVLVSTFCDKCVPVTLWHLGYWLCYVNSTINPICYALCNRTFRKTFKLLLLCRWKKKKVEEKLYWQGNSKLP
Nature of the assay: Antagonist activity at rat muscarinic M5 receptor expressed in CHO cells by calcium mobilization assay. It is filed as functional, cell-based. (A change in cytosolic calcium serves as a functional read-out for many receptors and channels.)

Assay [2] addresses T2, Muscarinic acetylcholine receptor M2 (Rattus norvegicus, UniProt P10980).
T2 sequence (P10980 whole entry): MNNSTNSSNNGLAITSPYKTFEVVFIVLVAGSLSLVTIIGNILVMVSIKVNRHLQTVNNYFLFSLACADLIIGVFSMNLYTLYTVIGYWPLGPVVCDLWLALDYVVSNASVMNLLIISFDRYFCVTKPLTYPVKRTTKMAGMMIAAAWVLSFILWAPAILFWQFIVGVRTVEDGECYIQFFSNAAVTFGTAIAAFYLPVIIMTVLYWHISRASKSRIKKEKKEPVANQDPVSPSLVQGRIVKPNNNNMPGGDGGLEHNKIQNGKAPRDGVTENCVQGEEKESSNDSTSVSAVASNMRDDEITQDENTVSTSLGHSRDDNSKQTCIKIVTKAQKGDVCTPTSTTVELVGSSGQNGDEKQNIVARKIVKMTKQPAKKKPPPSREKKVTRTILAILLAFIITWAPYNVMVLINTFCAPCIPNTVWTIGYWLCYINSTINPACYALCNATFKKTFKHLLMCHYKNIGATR
Nature of the assay: Antagonist activity at rat muscarinic M2 receptor expressed in CHO cells by calcium mobilization assay. In kind it is functional, cell-based.

Assay [3] has as its target T3, Muscarinic acetylcholine receptor M4 (Rattus norvegicus, UniProt P08485).
T3 sequence (P08485 whole entry): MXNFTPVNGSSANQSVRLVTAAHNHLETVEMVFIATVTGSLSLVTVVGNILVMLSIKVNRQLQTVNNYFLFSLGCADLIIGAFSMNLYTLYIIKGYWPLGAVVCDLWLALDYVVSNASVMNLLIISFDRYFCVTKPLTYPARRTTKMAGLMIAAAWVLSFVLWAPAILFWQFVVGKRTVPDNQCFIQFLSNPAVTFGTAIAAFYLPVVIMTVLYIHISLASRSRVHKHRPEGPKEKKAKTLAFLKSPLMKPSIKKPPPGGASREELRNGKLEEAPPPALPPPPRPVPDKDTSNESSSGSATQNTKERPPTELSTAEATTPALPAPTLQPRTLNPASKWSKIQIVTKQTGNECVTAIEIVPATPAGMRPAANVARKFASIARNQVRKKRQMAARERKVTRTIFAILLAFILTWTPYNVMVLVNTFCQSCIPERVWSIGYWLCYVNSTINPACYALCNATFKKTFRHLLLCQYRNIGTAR
Nature of the assay: Antagonist activity at rat muscarinic M4 receptor expressed in CHO cells by calcium mobilization assay. In kind it is functional, cell-based.

For assay [4], the target named is T4, Muscarinic acetylcholine receptor M1 (Rattus norvegicus, UniProt P08482).
T4 sequence (P08482 whole entry): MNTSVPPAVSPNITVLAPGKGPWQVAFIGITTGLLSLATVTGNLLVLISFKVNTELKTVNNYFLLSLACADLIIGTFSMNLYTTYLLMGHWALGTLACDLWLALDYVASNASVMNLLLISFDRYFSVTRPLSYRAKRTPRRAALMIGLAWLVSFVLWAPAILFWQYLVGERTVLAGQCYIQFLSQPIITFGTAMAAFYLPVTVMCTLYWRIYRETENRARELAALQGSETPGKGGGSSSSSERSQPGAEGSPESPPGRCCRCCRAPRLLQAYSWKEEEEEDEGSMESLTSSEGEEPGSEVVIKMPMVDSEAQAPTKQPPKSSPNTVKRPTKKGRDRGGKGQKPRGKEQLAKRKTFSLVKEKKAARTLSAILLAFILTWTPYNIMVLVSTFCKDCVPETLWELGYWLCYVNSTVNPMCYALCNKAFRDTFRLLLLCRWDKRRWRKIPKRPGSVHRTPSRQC
Nature of the assay: Antagonist activity at rat muscarinic M1 receptor expressed in CHO cells by calcium mobilization assay. In kind it is functional, cell-based.

In assay [5] the target is T5, Muscarinic acetylcholine receptor M3 (Rattus norvegicus, UniProt P08483). Description: Antagonist activity at rat muscarinic M3 receptor expressed in CHO cells by calcium mobilization assay. It is filed as functional, cell-based.
The species entered for assay [6] is Rattus norvegicus. Nature of the assay: Selectivity for rat muscarinic M1 receptor over rat muscarinic M5 receptor by calcium mobilization assay.
Assay [7] is filed under the species Rattus norvegicus. Description: Selectivity for rat muscarinic M1 receptor over rat muscarinic M3 receptor by calcium mobilization assay.
For assay [8], the species on record is Rattus norvegicus. Nature of the assay: Selectivity for rat muscarinic M1 receptor over rat muscarinic M4 receptor by calcium mobilization assay.
Assay [9] deals with T6, Muscarinic acetylcholine receptor M1 (Homo sapiens) (UniProt P11229).
T6 sequence (whole entry): T4 sequence (P08482 whole entry) with V5A, S254T, S309P, K320R, G337A, V413I
Nature of the assay: Inhibition of human muscarinic M1 receptor.

In assay [10] the target is T2, Muscarinic acetylcholine receptor M2. Description: Displacement of [3H]NMS from rat muscarinic M2 receptor expressed in CHO cells. In kind it is cell-based.
In assay [11] the target is T1, Muscarinic acetylcholine receptor M5. Nature of the assay: Displacement of [3H]NMS from rat muscarinic M5 receptor expressed in CHO cells. In kind it is cell-based. For orientation: In a radioligand displacement assay an active substance lowers the binding of a labelled ligand.
In assay [12] the target is T4, Muscarinic acetylcholine receptor M1. Nature of the assay: Displacement of [3H]NMS from rat muscarinic M1 receptor expressed in CHO cells. It is filed as cell-based. In a few lines: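 Competition binding against the orthosteric radioligand [³H]-N-methylscopolamine on rat mAChR subtypes from CHO cell lines, with atropine as positive control. Ki values are averages of three independent experiments.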

The target in assay [13] is T3, Muscarinic acetylcholine receptor M4. Nature of the assay: Displacement of [3H]NMS from rat muscarinic M4 receptor expressed in CHO cells. It is filed as cell-based.
For assay [14], the target named is T5, Muscarinic acetylcholine receptor M3. Description: Displacement of [3H]NMS from rat muscarinic M3 receptor expressed in CHO cells. It is filed as cell-based.

SMILES strings stand for the structures. Changes are numbered by the printed parent chain. Active and inactive are the calls of the source. The calls are words filed in the database; no cut-off is given here.

T5 sequence (P08483 whole entry): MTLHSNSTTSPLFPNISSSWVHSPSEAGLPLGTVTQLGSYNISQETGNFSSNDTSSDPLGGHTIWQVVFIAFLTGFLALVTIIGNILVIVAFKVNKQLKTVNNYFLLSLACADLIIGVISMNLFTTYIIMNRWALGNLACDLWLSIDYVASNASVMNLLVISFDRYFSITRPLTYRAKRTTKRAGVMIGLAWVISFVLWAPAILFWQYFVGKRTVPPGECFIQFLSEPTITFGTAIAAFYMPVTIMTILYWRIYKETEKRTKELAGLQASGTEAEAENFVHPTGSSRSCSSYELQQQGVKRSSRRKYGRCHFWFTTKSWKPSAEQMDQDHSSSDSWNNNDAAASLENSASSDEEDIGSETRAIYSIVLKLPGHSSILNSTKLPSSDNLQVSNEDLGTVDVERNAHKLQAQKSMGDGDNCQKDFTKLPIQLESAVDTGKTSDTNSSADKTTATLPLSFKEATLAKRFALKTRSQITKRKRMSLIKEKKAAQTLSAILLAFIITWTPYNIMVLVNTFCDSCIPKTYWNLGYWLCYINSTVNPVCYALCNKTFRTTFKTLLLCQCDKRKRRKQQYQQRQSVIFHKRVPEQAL

With `CCN1CCN(c2ccc(NC(=O)[C@H]3C[C@@H]3c3ccccc3)cc2Cl)CC1`, the IC50 is 13 µM in [1]; 29 µM in assay [2]; 20 µM in assay [3]; 1.15 µM in assay [4]; 24 µM in assay [5].
For `CCN1CCN(c2ccc(NC(=O)CC(C)(C)C)cc2Cl)CC1`, the IC50 in assay [1], in assay [2], in [3], in assay [4] and in assay [5] was above 150 µM each time.
`CCN1CCN(c2ccc(NC(=O)Cc3ccc(F)cc3)cc2Cl)CC1`: the IC50 was above 150 µM in [1]; above 150 µM in assay [2]; above 150 µM in assay [3]; 5.6 µM in assay [4]; above 150 µM in assay [5]. Moreover, the Ratio IC50 in assay [6], in assay [7] and in assay [8] was above 26 throughout.
For `CCN1CCN(c2ccc(NC(=O)COc3ccccc3)cc2Cl)CC1`, the IC50 is above 150 µM in assay [1]; above 150 µM in assay [2]; above 150 µM in [3]; 3.3 µM in assay [4]; above 150 µM in assay [5]. For the same compound, the Ratio IC50 in assay [6], in assay [7] and in assay [8] was above 45 each time.
`CCN1CCN(c2ccc(NC(=O)CCc3ccccc3)cc2Cl)CC1`: the IC50 in assay [1] worked out at 7.6 µM; in [2], 52 µM; in assay [3] it was 18 µM; in [4], 1.1 µM; in assay [5], 70 µM. The Ratio IC50 in [6] amounted to 6.9; in assay [7] it was 63; in assay [8], 16.
In the case of `CCCCCC(=O)Nc1ccc(N2CCN(CC)CC2)c(Cl)c1`, the IC50 in assay [1] was above 150 µM; in assay [2], above 150 µM; in [3], 7.9 µM; in assay [4], 0.49 µM; in assay [5] it was above 150 µM. In assay [9], the outcome was Active.
`CCN1CCN(c2ccc(NC(=O)C3CCCCC3)cc2Cl)CC1`: the IC50 in assay [1] is above 150 µM; in assay [2], above 150 µM; in [3], above 150 µM; in [4], 4.6 µM; in assay [5], above 150 µM. For the same compound, the Ratio IC50 in [6], in assay [7] and in assay [8] was above 32 each time.
Take `CCCCOc1cccc(C(=O)Nc2ccc(N3CCN(CC)CC3)c(Cl)c2)c1`: the IC50 is 5.1 µM in assay [3] and 0.58 µM in assay [4]. Further, in assay [9], the outcome was Active.
Regarding `CCN1CCN(c2ccc(NC(=O)COCc3ccccc3)cc2Cl)CC1`, the IC50 in assay [1] was above 150 µM; in assay [2] it was above 150 µM; in assay [3] it was above 150 µM; in assay [4] it was 18.8 µM; in assay [5] it was above 150 µM.
As to `CCN1CCN(c2ccc(NC(=O)c3ccccc3)cc2Cl)CC1`, the IC50 was above 150 µM in assay [1]; above 150 µM in assay [2]; 66 µM in assay [3]; 5 µM in [4]; above 150 µM in assay [5].
As to `CCCC(=O)Nc1ccc(N2CCN(CC)CC2)c(Cl)c1`, the IC50 in assay [1], in assay [2], in assay [3], in assay [4] and in assay [5] was above 150 µM in each case.
As for `CN1CCN(CC(=O)N2c3ccccc3C(=O)Nc3cccnc32)CC1`, the Ratio IC50 in assay [6], in assay [7] and in [8] was 20 in each case.
As to `CCN1CCN(c2ccc(NC(=O)CCC3CCCC3)cc2Cl)CC1`, the Ki in assay [10] stood at 0.338 µM; in [11] it was 0.0857 µM; in assay [12], 0.0127 µM; in assay [13], 0.445 µM; in [14], 0.0748 µM. Further, the IC50 was 1.1 µM in [1]; 3.5 µM in assay [2]; above 150 µM in assay [3]; 0.44 µM in [4]; 3.1 µM in [5]. Moreover, the Ratio IC50 was 2.4 in assay [6], 7 in assay [7] and above 340 in assay [8].
